Results taken from ChEMBL document CHEMBL1125326, “Potent gonadotropin releasing hormone antagonists with low histamine-releasing activity” (J Med Chem, 1992).
In brackets after ≈: the same amount, converted by molar mass. Non-standard residues stand in square brackets, D forms with d. Residues, ends and D or L forms follow the SMILES beside them. dPhe(4-F) = N[C@H](Cc1ccc(F)cc1)C(=O)O; d2Nal = N[C@H](Cc1ccc2ccccc2c1)C(=O)O

How the values were obtained:
Rattus norvegicus [1] = organism: Rattus norvegicus; assay: Evaluated for the release of histamine in rats (based on 10 animals per dose group); assay type: functional, organism-based
Rattus norvegicus [2] = assay: Evaluated for the anti-ovulatory activity (rats were injected subcutaneously at noon on proestrus); assay type: functional
How it was run: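 Female rats with at least two consecutive normal 4-day cycles, confirmed by vaginal lavage cytology, were dosed once s.c. at noon on proestrus in 50% propylene glycol/0.9% saline. On the morning of expected estrus, the oviducts were examined for ovulated eggs, which were counted. The effective dose came from % females ovulating plotted against log dose, usually with ≥3 dose groups (10 rats per group total).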

SMILES | EC50 (Rattus norvegicus [1]) [µg/mL] | ED50 (Rattus norvegicus [2]) [µg]
CC/N=C(\NCC)NCCCC[C@H](NC(=O)[C@H](CC(C)C)NC(=O)[C@@H](Cc1c[nH]c2ccccc12)NC(=O)[C@H](Cc1ccc(O)cc1)NC(=O)[C@H](CO)NC(=O)[C@@H](Cc1c[nH]c2ccccc12)NC(=O)[C@@H](Cc1ccc(Cl)cc1)NC(=O)[C@@H](Cc1ccc2ccccc2c1)NC(C)=O)C(=O)N1CCC[C@H]1C(=O)N[C@H](C)C(N)=O | 16 (≈ 10.2 µM) | ~0.9
CC(=O)N[C@H](Cc1ccc2ccccc2c1)C(=O)N[C@H](Cc1ccc(Cl)cc1)C(=O)N[C@H](Cc1c[nH]c2ccccc12)C(=O)N[C@@H](CO)C(=O)N[C@@H](Cc1ccc(O)cc1)C(=O)N[C@H](CCCCNC1=NCCCN1)C(=O)N[C@@H](CC(C)C)C(=O)N[C@@H](CCCCNC1=NCCCN1)C(=O)N1CCC[C@H]1C(=O)N[C@H](C)C(N)=O [listing 1 of 2 here] | 2.5 (≈ 1.59 µM) | 
CC(=O)N[C@H](Cc1ccc2ccccc2c1)C(=O)N[C@H](Cc1ccc(Cl)cc1)C(=O)N[C@H](Cc1cccnc1)C(=O)N[C@@H](CO)C(=O)N[C@@H](CCCN=C(N)N)C(=O)N[C@H](Cc1cccnc1)C(=O)N[C@@H](CC(C)C)C(=O)N[C@@H](CCCCN=C(NCC(F)(F)F)NCC(F)(F)F)C(=O)N1CCC[C@H]1C(=O)N[C@H](C)C(N)=O | 0.95 (≈ 0.596 µM) | 0.595
CCCC/N=C(\N)NCCCC[C@H](NC(=O)[C@H](CO)NC(=O)[C@@H](Cc1cccnc1)NC(=O)[C@@H](Cc1ccc(Cl)cc1)NC(=O)[C@@H](Cc1ccc2ccccc2c1)NC(C)=O)C(=O)N[C@H](Cc1cccnc1)C(=O)N[C@@H](CC(C)C)C(=O)N[C@@H](CCCCN/C(N)=N/CCCC)C(=O)N1CCC[C@H]1C(=O)N[C@H](C)C(N)=O [listing 1 of 2 here] | 9.3 (≈ 5.98 µM) | 
CC/N=C(\NCC)NCCCC[C@H](NC(=O)[C@H](CC(C)C)NC(=O)[C@@H](Cc1cccnc1)NC(=O)[C@H](Cc1ccc(O)cc1)NC(=O)[C@H](CO)NC(=O)[C@@H](Cc1cccnc1)NC(=O)[C@@H](Cc1ccc(Cl)cc1)NC(=O)[C@@H](Cc1ccc2ccccc2c1)NC(C)=O)C(=O)N1CCC[C@H]1C(=O)N[C@H](C)C(N)=O | 196 (≈ 131 µM) | 0.6
CC(=O)N[C@H](Cc1ccc2ccccc2c1)C(=O)N[C@H](Cc1ccc(Cl)cc1)C(=O)N[C@H](Cc1cccnc1)C(=O)N[C@@H](CO)C(=O)N[C@@H](CCCN=C(N)N)C(=O)N[C@H](CCC(=O)N[C@@H](C)C(=O)N[C@@H](C)C(=O)O)C(=O)N[C@@H](CC(C)C)C(=O)N[C@@H](CCCN=C(N)N)C(=O)N1CCC[C@H]1C(=O)N[C@H](C)C(N)=O | 1.6 (≈ 1.04 µM) | <1.5
CCCC/N=C(\N)NCCCC[C@H](NC(=O)[C@H](CC(C)C)NC(=O)[C@@H](Cc1cccnc1)NC(=O)[C@H](Cc1ccc(O)cc1)NC(=O)[C@H](CO)NC(=O)[C@@H](Cc1cccnc1)NC(=O)[C@@H](Cc1ccc(Cl)cc1)NC(=O)[C@@H](Cc1ccc2ccccc2c1)NC(C)=O)C(=O)N1CCC[C@H]1C(=O)N[C@H](C)C(N)=O | 15.7 (≈ 10.5 µM) | 1.2
CC(=O)N[C@H](Cc1ccc2ccccc2c1)C(=O)N[C@H](Cc1ccc(Cl)cc1)C(=O)N[C@H](Cc1cccnc1)C(=O)N[C@@H](CO)C(=O)N[C@@H](Cc1ccc(O)cc1)C(=O)N[C@H](CCCCNC1=NCCCN1)C(=O)N[C@@H](CC(C)C)C(=O)N[C@@H](CCCCNC1=NCCCN1)C(=O)N1CCC[C@H]1C(=O)N[C@H](C)C(N)=O | 1.33 (≈ 0.865 µM) | ~0.6
CC(=O)N[C@H](Cc1ccc2ccccc2c1)C(=O)N[C@H](Cc1ccc(F)cc1)C(=O)N[C@H](Cc1c[nH]c2ccccc12)C(=O)N[C@@H](CO)C(=O)N[C@@H](Cc1ccc(O)cc1)C(=O)N[C@H](CCCN=C(N)N)C(=O)N[C@@H](CC(C)C)C(=O)N[C@@H](CCCN=C(N)N)C(=O)N1CCC[C@H]1C(=O)NCC(N)=O (Ac-[d2Nal][dPhe(4-F)][dW]SY[dR]LRPG-NH2) | 0.51 (≈ 0.355 µM) | 2.4
CC(=O)N[C@H](Cc1ccc2ccccc2c1)C(=O)N[C@H](Cc1ccc(Cl)cc1)C(=O)N[C@H](Cc1c[nH]c2ccccc12)C(=O)N[C@@H](CO)C(=O)N[C@@H](CCCN=C(N)N)C(=O)N[C@H](Cc1c[nH]c2ccccc12)C(=O)N[C@@H](CC(C)C)C(=O)N[C@@H](CCCCN=C(NCC(F)(F)F)NCC(F)(F)F)C(=O)N1CCC[C@H]1C(=O)N[C@H](C)C(N)=O [listing 1 of 2 here] |  | >2
CC(=O)N[C@H](Cc1ccc2ccccc2c1)C(=O)N[C@H](Cc1ccc(Cl)cc1)C(=O)N[C@H](Cc1c[nH]c2ccccc12)C(=O)N[C@@H](CO)C(=O)N[C@@H](Cc1ccc(O)cc1)C(=O)N[C@H](Cc1c[nH]c2ccccc12)C(=O)N[C@@H](CC(C)C)C(=O)N[C@@H](CCCCNC1=NCCCN1)C(=O)N1CCC[C@H]1C(=O)N[C@H](C)C(N)=O [listing 1 of 2 here] |  | >1
CC/N=C(/NCC)NCCCC[C@@H](NC(=O)[C@H](Cc1ccc(O)cc1)NC(=O)[C@H](CO)NC(=O)[C@@H](Cc1cccnc1)NC(=O)[C@@H](Cc1ccc(F)cc1)NC(=O)[C@@H](Cc1ccc2ccccc2c1)NC(C)=O)C(=O)N[C@@H](CC(C)C)C(=O)N[C@@H](CCCCN/C(=N/CC)NCC)C(=O)N1CCC[C@H]1C(=O)N[C@H](C)C(N)=O [listing 1 of 2 here] |  | 1
CC(=O)N[C@H](Cc1ccc2ccccc2c1)C(=O)N[C@H](Cc1ccc(Cl)cc1)C(=O)N[C@H](Cc1c[nH]c2ccccc12)C(=O)N[C@@H](CO)C(=O)N[C@@H](Cc1ccc(O)cc1)C(=O)N[C@H](Cc1c[nH]c2ccccc12)C(=O)N[C@@H](CC(C)C)C(=O)N[C@@H](CCCCN=C(NCC(F)(F)F)NCC(F)(F)F)C(=O)N1CCC[C@H]1C(=O)N[C@H](C)C(N)=O [listing 1 of 2 here] |  | >2
CC/N=C(/NCC)NCCCC[C@@H](NC(=O)[C@H](Cc1ccc(O)cc1)NC(=O)[C@H](CO)NC(=O)[C@@H](Cc1cccnc1)NC(=O)[C@@H](Cc1ccc(F)cc1)NC(=O)[C@@H](Cc1ccc2ccccc2c1)NC(C)=O)C(=O)N[C@@H](CC(C)C)C(=O)N[C@@H](CCCCN/C(=N/CC)NCC)C(=O)N1CCC[C@H]1C(=O)N[C@H](C)C(N)=O [listing 2 of 2 here] | 8 (≈ 5.15 µM) | 
CC(=O)N[C@H](Cc1ccc2ccccc2c1)C(=O)N[C@H](Cc1ccc(Cl)cc1)C(=O)N[C@H](Cc1c[nH]c2ccccc12)C(=O)N[C@@H](CO)C(=O)N[C@@H](Cc1ccc(O)cc1)C(=O)N[C@H](Cc1c[nH]c2ccccc12)C(=O)N[C@@H](CC(C)C)C(=O)N[C@@H](CCCCN=C(NCC(F)(F)F)NCC(F)(F)F)C(=O)N1CCC[C@H]1C(=O)N[C@H](C)C(N)=O [listing 2 of 2 here] | > 100 | 
CC(=O)N[C@H](Cc1ccc2ccccc2c1)C(=O)N[C@H](Cc1ccc(Cl)cc1)C(=O)N[C@H](Cc1c[nH]c2ccccc12)C(=O)N[C@@H](CO)C(=O)N[C@@H](CCCN=C(N)N)C(=O)N[C@H](Cc1c[nH]c2ccccc12)C(=O)N[C@@H](CC(C)C)C(=O)N[C@@H](CCCCN=C(NCC(F)(F)F)NCC(F)(F)F)C(=O)N1CCC[C@H]1C(=O)N[C@H](C)C(N)=O [listing 2 of 2 here] | 0.56 (≈ 0.335 µM) | 
CC/N=C(\NCC)NCCCC[C@H](NC(=O)[C@H](CC(C)C)NC(=O)[C@@H](CCCCN=C(NCC(F)(F)F)NCC(F)(F)F)NC(=O)[C@H](Cc1ccc(O)cc1)NC(=O)[C@H](CO)NC(=O)[C@@H](Cc1cccnc1)NC(=O)[C@@H](Cc1ccc(F)cc1)NC(=O)[C@@H](Cc1ccc2ccccc2c1)NC(C)=O)C(=O)N1CCC[C@H]1C(=O)N[C@H](C)C(N)=O | 9.3 (≈ 5.6 µM) | 
CC/N=C(/NCC)NCCCC[C@@H](NC(=O)[C@H](Cc1ccc(O)cc1)NC(=O)[C@H](CO)NC(=O)[C@@H](Cc1c[nH]c2ccccc12)NC(=O)[C@@H](Cc1ccc(Cl)cc1)NC(=O)[C@@H](Cc1ccc2ccccc2c1)NC(C)=O)C(=O)N[C@@H](CC(C)C)C(=O)N[C@@H](CCCCN/C(=N/CC)NCC)C(=O)N1CCC[C@H]1C(=O)N[C@H](C)C(N)=O [listing 1 of 2 here] |  | 0.5
CC/N=C(\NCC)NCCCC[C@H](NC(=O)[C@H](CO)NC(=O)[C@@H](Cc1cccnc1)NC(=O)[C@@H](Cc1ccc(F)cc1)NC(=O)[C@@H](Cc1ccc2ccccc2c1)NC(C)=O)C(=O)N[C@H](Cc1cccnc1)C(=O)N[C@@H](CC(C)C)C(=O)N[C@@H](CCCCN/C(=N/CC)NCC)C(=O)N1CCC[C@H]1C(=O)N[C@H](C)C(N)=O | 26.2 (≈ 17 µM) | 
CC(=O)N[C@H](Cc1ccc2ccccc2c1)C(=O)N[C@H](Cc1ccc(Cl)cc1)C(=O)N[C@H](Cc1c[nH]c2ccccc12)C(=O)N[C@@H](CO)C(=O)N[C@@H](Cc1ccc(O)cc1)C(=O)N[C@H](CCCCNC1=NCCCN1)C(=O)N[C@@H](CC(C)C)C(=O)N[C@@H](CCCCNC1=NCCCN1)C(=O)N1CCC[C@H]1C(=O)N[C@H](C)C(N)=O [listing 2 of 2 here] |  | 0.7
CC(=O)N[C@H](Cc1ccc2ccccc2c1)C(=O)N[C@H](Cc1ccc(Cl)cc1)C(=O)N[C@H](Cc1c[nH]c2ccccc12)C(=O)N[C@@H](CO)C(=O)N[C@@H](Cc1ccc(O)cc1)C(=O)N[C@H](Cc1c[nH]c2ccccc12)C(=O)N[C@@H](CC(C)C)C(=O)N[C@@H](CCCCNC1=NCCCN1)C(=O)N1CCC[C@H]1C(=O)N[C@H](C)C(N)=O [listing 2 of 2 here] | 8.5 (≈ 5.48 µM) | 
CC/N=C(/NCC)NCCCC[C@@H](NC(=O)[C@H](Cc1ccc(O)cc1)NC(=O)[C@H](CO)NC(=O)[C@@H](Cc1cccnc1)NC(=O)[C@@H](Cc1ccc(Cl)cc1)NC(=O)[C@@H](Cc1ccc2ccccc2c1)NC(C)=O)C(=O)N[C@@H](CC(C)C)C(=O)N[C@@H](CCCCN/C(=N/CC)NCC)C(=O)N1CCC[C@H]1C(=O)N[C@H](C)C(N)=O [listing 1 of 2 here] | 13 (≈ 8.28 µM) | 
CCCC/N=C(\N)NCCCC[C@H](NC(=O)[C@H](CO)NC(=O)[C@@H](Cc1cccnc1)NC(=O)[C@@H](Cc1ccc(Cl)cc1)NC(=O)[C@@H](Cc1ccc2ccccc2c1)NC(C)=O)C(=O)N[C@H](Cc1cccnc1)C(=O)N[C@@H](CC(C)C)C(=O)N[C@@H](CCCCN/C(N)=N/CCCC)C(=O)N1CCC[C@H]1C(=O)N[C@H](C)C(N)=O [listing 2 of 2 here] |  | 1.5
CC/N=C(/NCC)NCCCC[C@@H](NC(=O)[C@H](Cc1ccc(O)cc1)NC(=O)[C@H](CO)NC(=O)[C@@H](Cc1cccnc1)NC(=O)[C@@H](Cc1ccc(Cl)cc1)NC(=O)[C@@H](Cc1ccc2ccccc2c1)NC(C)=O)C(=O)N[C@@H](CC(C)C)C(=O)N[C@@H](CCCCN/C(=N/CC)NCC)C(=O)N1CCC[C@H]1C(=O)N[C@H](C)C(N)=O [listing 2 of 2 here] |  | 0.285
CC/N=C(/NCC)NCCCC[C@@H](NC(=O)[C@H](Cc1ccc(O)cc1)NC(=O)[C@H](CO)NC(=O)[C@@H](Cc1c[nH]c2ccccc12)NC(=O)[C@@H](Cc1ccc(Cl)cc1)NC(=O)[C@@H](Cc1ccc2ccccc2c1)NC(C)=O)C(=O)N[C@@H](CC(C)C)C(=O)N[C@@H](CCCCN/C(=N/CC)NCC)C(=O)N1CCC[C@H]1C(=O)N[C@H](C)C(N)=O [listing 2 of 2 here] | 0.1 (≈ 0.0622 µM) | 
